Data taken from article PMC7384665 (Bioorganic & medicinal chemistry, 2020).
Read-outs that look alike come from different tables or passages of the source.

Columns and labels:
Recombinant FTase = Recombinant FTase (Rattus norvegicus, UniProt Q02293+Q04631); test: FTase enzyme assay; type: biochemical; settings: for FTase inhibitory activity: concentrations as high as 100 μM, data not shown
Recombinant GGTase I = Recombinant GGTase I (Rattus norvegicus, UniProt P53610+Q04631); test: GGTase I enzyme assay; type: biochemical
Chain of Recombinant GGTase I (P53610 whole entry, one chain of several): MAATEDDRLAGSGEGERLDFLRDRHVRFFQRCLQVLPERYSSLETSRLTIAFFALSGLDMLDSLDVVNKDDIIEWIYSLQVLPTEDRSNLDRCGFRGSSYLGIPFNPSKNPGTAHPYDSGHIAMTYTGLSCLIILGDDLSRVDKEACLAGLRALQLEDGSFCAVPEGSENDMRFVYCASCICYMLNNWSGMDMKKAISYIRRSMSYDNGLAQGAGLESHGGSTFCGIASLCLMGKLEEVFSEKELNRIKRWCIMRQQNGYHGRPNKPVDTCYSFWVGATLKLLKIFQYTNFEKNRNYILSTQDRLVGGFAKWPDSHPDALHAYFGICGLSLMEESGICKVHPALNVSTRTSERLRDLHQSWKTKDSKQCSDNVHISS
Summary of the method: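 Recombinant GGTase I activity measured by a modified Temple et al. method, with dansyl-peptide substrates (dansyl-GCVLS and dansyl-GCVLL listed for the FTase/GGTase I assays); fluorescence change followed over time on a microplate reader. Test compound run in duplicate at multiple concentrations, three independent experiments; IC50 obtained from concentration-response curves.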

RPMI-8226 myeloma cells [1] = test: Cellular assays: Rap1a immunoblot and intracellular lambda light chain ELISA; type: cell-based
RPMI-8226 myeloma cells [2] = test: H-Ras immunoblot; type: cell-based; settings: RPMI-8226 cells, 48 h
[3] = concentrations as high as 100 μM, data not shown

Chain of Recombinant FTase (Q02293 whole entry, one chain of several): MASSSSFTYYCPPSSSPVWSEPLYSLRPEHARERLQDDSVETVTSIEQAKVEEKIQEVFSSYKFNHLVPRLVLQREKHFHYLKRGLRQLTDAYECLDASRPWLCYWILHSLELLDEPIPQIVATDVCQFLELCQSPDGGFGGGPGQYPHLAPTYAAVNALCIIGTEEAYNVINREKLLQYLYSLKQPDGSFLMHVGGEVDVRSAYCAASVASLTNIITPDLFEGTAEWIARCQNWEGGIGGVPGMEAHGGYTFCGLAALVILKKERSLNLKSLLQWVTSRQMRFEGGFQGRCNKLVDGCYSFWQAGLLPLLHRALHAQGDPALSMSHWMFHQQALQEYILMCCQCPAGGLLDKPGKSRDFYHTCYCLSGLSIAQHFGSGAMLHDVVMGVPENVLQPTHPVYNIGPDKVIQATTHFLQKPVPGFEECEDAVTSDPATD

| Compound | FTase inhibitory activity (Recombinant FTase) | GGTase I inhibitory activity (Recombinant GGTase I; [3]) | Effect on H-Ras farnesylation (prenylation) (RPMI-8226 myeloma cells [2]) | further results |
| --- | --- | --- | --- | --- |
| CC(C)=CCC/C(C)=C\CC(=O)NCCC(P(=O)([O-])[O-])P(=O)([O-])[O-].[Na+].[Na+].[Na+].[Na+] [Compound 2g, Disodium (1-[bis(sodiooxy)phosphoryl]-3-[(3Z)-4,8-dimethylnona-3,7-dienamido]propyl)phosphonate] | no inhibitory activity was observed | no inhibitory activity was observed | None of these compounds (2g, 2h, 2i, 2e, 2d) disrupted H-Ras farnesylation | Fold increase in GGDPS inhibitor activity with respect to 2c (RPMI-8226 myeloma cells [1]; Figure 3B, Rap1a immunoblot): 10 fold |
| CC(C)=CCC[C@@H](C)CC(=O)NCCC(P(=O)([O-])[O-])P(=O)([O-])[O-].[Na+].[Na+].[Na+].[Na+] [Compound 2e, Disodium (1-[bis(sodiooxy)phosphoryl]-3-[(3R)-3,7-dimethyloct-6-enamido]propyl)phosphonate] | no inhibitory activity was observed | no inhibitory activity was observed | None of these compounds (2g, 2h, 2i, 2e, 2d) disrupted H-Ras farnesylation | Fold more potent than S-isomer 2d (RPMI-8226 myeloma cells [1]; cellular assays): 10 fold |
| CC(C)=CCC[C@H](C)CC(=O)NCCC(P(=O)([O-])[O-])P(=O)([O-])[O-].[Na+].[Na+].[Na+].[Na+] [Compound 2d, Disodium (1-[bis(sodiooxy)phosphoryl]-3-[(3S)-3,7-dimethyloct-6-enamido]propyl)phosphonate] | no inhibitory activity was observed | no inhibitory activity was observed | None of these compounds (2g, 2h, 2i, 2e, 2d) disrupted H-Ras farnesylation | – |
| CC(C)=CCC/C(C)=C/C(=O)NCCC(P(=O)([O-])[O-])P(=O)([O-])[O-].[Na+].[Na+].[Na+].[Na+] [Compound 2b, Disodium (1-[bis(sodiooxy)phosphoryl]-3-[(2E)-3,7-dimethylocta-2,6-dienamido]propyl)phosphonate] | – | – | disrupted H-Ras farnesylation | GGTase I inhibitory activity (Recombinant GGTase I): no inhibitory activity |
| CC(C)=CCC/C(C)=C\CCC(=O)NCCC(P(=O)([O-])[O-])P(=O)([O-])[O-].[Na+].[Na+].[Na+].[Na+] [Compound 2i, Disodium (1-[bis(sodiooxy)phosphoryl]-3-[(4Z)-5,9-dimethyldeca-4,8-dienamido]propyl)phosphonate] | no inhibitory activity was observed | no inhibitory activity was observed | None of these compounds (2g, 2h, 2i, 2e, 2d) disrupted H-Ras farnesylation | Times less potent than triazole 1 (RPMI-8226 myeloma cells [1]; by LEC): approximately 17 times |
| CC(C)=CCC/C(C)=C/CCC(=O)NCCC(P(=O)([O-])[O-])P(=O)([O-])[O-].[Na+].[Na+].[Na+].[Na+] [Compound 2h, Disodium (1-[bis(sodiooxy)phosphoryl]-3-[(4E)-5,9-dimethyldeca-4,8-dienamido]propyl)phosphonate] | no inhibitory activity was observed | no inhibitory activity was observed | None of these compounds (2g, 2h, 2i, 2e, 2d) disrupted H-Ras farnesylation | – |
| CC(C)=CCC/C(C)=C\C(=O)NCCC(P(=O)(O)O)P(=O)(O)O [Compound 2c] | – | – | – | inhibition at 100 µM (Recombinant FTase; read-out: FTase inhibitory activity): < 30% |
| CC(C)=CCCC(=O)NCCC(P(=O)([O-])[O-])P(=O)([O-])[O-].[Na+].[Na+].[Na+].[Na+] [Compound 2j, Disodium (1-[bis(sodiooxy)phosphoryl]-3-(5-methylhex-4-enamido)propyl)phosphonate] | – | – | lack of effect | – |
